Molecular target: T1, CYP1A2 (Homo sapiens, UniProt P05177)
T1 sequence (P05177 whole entry): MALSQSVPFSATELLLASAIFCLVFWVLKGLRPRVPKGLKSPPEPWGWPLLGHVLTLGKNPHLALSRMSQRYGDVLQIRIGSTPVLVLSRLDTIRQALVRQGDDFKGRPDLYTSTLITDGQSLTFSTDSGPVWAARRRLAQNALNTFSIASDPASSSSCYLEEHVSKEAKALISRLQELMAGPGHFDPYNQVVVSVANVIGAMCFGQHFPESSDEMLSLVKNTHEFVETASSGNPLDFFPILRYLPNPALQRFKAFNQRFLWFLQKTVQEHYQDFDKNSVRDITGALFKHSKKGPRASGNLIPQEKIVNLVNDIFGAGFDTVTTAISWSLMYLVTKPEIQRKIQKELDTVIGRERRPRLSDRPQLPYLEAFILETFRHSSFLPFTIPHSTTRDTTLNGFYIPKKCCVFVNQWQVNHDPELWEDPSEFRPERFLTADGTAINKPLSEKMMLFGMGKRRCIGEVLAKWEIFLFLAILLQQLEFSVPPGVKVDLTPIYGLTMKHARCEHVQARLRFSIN
Assay: Time dependent inhibition of CYP1A2 in human liver microsomes assessed as enzyme remaining activity using cocktail of probe CYP as substrate at 50 uM
Type: ADME
Details: probe cocktail of CYP probe substrates, read-out: Activity
Method in brief: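 Time-dependent CYP inhibition in human liver microsomes, with test compound at 50 µM and a cocktail of probe CYP substrates.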

activity at 50 µM: 82%
SMILES: Cc1ccc(-n2c(=O)c(C(=O)Nc3ccc(Oc4ncnc5c4CCN(CC4CCN(C)CC4)C5)c(F)c3)cn(C3CCCC3)c2=O)nc1

Source: ChEMBL document CHEMBL4823291, “Discovery of 5,6,7,8-tetrahydropyrido[3,4-d]pyrimidine derivatives as novel selective Axl inhibitors” (Bioorg Med Chem Lett, 2021)
